From ChEMBL document CHEMBL1144391, “New pyrazolo[1',5':1,6]pyrimido[4,5-d]pyridazin-4(3H)-ones as potent and selective PDE5 inhibitors” (Bioorg Med Chem Lett, 2005)

Key:
Phosphodiesterase 6 = experiment: Inhibition of bovine Phosphodiesterase 6 (n=2-3); type: protein assay, Bos taurus
[1] = target: T1, cGMP-specific 3',5'-cyclic phosphodiesterase (Homo sapiens, UniProt O76074); experiment: Inhibition of human Phosphodiesterase 5 (n=2-3)
[2] = Half-life was observed; type: ADME
[3] = target: T2, Phosphodiesterase 6 (Bos taurus) (UniProt P23439+P16586+P11541+P22571+P04972+Q95142); experiment: Percentage inhibition of bovine Phosphodiesterase 6 at 2 uM (n=2-3); type: protein assay
Procedure, shortened: (§1)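 Enzyme purified from bovine retinas; cyclic nucleotide phosphodiesterase activity measured by a two-step procedure. Values are either IC50 or percent inhibition at the single test concentration stated.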

[4] = target: T2, Phosphodiesterase 6 (Bos taurus); experiment: Percentage inhibition of bovine Phosphodiesterase 6 at 0.2 uM (n=2-3); type: protein assay; procedure, shortened: as §1
[5] = target: T1, cGMP-specific 3',5'-cyclic phosphodiesterase; experiment: Percentage inhibition of human Phosphodiesterase 5 at 2 uM (n=2-3)
Procedure, shortened: (§2)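 Phosphodiesterase 5 purified from human platelets; activity measured by a two-step cyclic nucleotide phosphodiesterase procedure. Percent inhibition recorded at the single stated concentration.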

[6] = target: T1, cGMP-specific 3',5'-cyclic phosphodiesterase; experiment: Percentage inhibition of human Phosphodiesterase 5 at 20 uM (n=2-3); procedure, shortened: as §2
[7] = target: T1, cGMP-specific 3',5'-cyclic phosphodiesterase; experiment: Percentage inhibition of human Phosphodiesterase 5 at 0.2 uM (n=2-3); procedure, shortened: as §2

With `Cc1nn(Cc2ccccc2)c(=O)c2nc(CCC(=O)O)n3nc(-c4ccccc4)cc3c12` the IC50 (Phosphodiesterase 6) was 0.59 µM and the IC50 [1] was 430 nM.

With `CN1CC(=O)N2[C@H](c3ccc4c(c3)OCO4)c3[nH]c4ccccc4c3C[C@@H]2C1=O` the half-life [2] was > 1020 min.

With `Cc1nn(Cc2ccccc2)c(=O)c2nc(CCCCC(=O)O)n3nc(-c4ccccc4)cc3c12` the IC50 (Phosphodiesterase 6) was 0.063 µM and the IC50 [1] was 90 nM.

Work on `CCC(C)c1nc2c(=O)n(Cc3ccccc3)nc(C)c2c2cc(-c3ccccc3)nn12` (centres undefined) yielded an inhibition [3] of 42.5% and an IC50 [1] of 34 nM.

`Cc1nn(Cc2ccccc2)c(=O)c2nc(-c3ccccn3)n3nc(-c4ccccc4)cc3c12` showed an inhibition [3] of 21.3% and an IC50 [1] of 81 nM.

In the case of `Cc1nn(Cc2ccccc2)c(=O)c2nc(CCc3ccccc3)n3nc(-c4ccccc4)cc3c12`, the IC50 (Phosphodiesterase 6) is reported as 30 µM and the IC50 [1] is reported as 980 nM.

Work on `Cc1nn(Cc2cccc(OP(=O)(O)O)c2)c(=O)c2nc(C)n3nc(-c4ccccc4)cc3c12` yielded an inhibition [4] of 28.6% and an IC50 [1] of 230 nM.

In the case of `Cc1nn(CC2CCCCC2)c(=O)c2nc(C)n3nc(-c4ccccc4)cc3c12`, the IC50 (Phosphodiesterase 6) is reported as 11 µM and the IC50 [1] is reported as 3100 nM.

In the case of `Cc1nn(Cc2ccccc2)c(=O)c2nc(CCCC(=O)O)n3nc(-c4ccccc4)cc3c12`, the IC50 (Phosphodiesterase 6) is reported as 0.11 µM and the IC50 [1] is reported as 30 nM.

For `Cc1nn(Cc2ccccc2)c(=O)c2nc(Cc3ccccc3)n3nc(-c4ccccc4)cc3c12`, the inhibition [3] was 13.6% and the inhibition [5] was 22.5%.

For `Cc1nn(Cc2ccccc2)c(=O)c2nc(-c3ccccc3)n3nc(-c4ccccc4)cc3c12`, the IC50 (Phosphodiesterase 6) was 2.8 µM and the IC50 [1] was 81 nM.

`Cc1nn(Cc2ccccc2)c(=O)c2nc(C)n3nc(C(C)(C)C)cc3c12` gave an inhibition [5] of 31%.

For `Cc1nn(Cc2ccccc2)c(=O)c2nc(C)n3nc(-c4ccccc4)cc3c12`, the inhibition [3] was 25% and the IC50 [1] was 160 nM.

In the case of `Cc1nn(Cc2ccccc2)c(=O)c2nc(C)n3nc(-c4ccccn4)cc3c12`, the IC50 (Phosphodiesterase 6) is reported as 10 µM and the IC50 [1] is reported as 270 nM.

For `CSCc1nc2c(=O)n(Cc3ccccc3)nc(C)c2c2cc(-c3ccccc3)nn12`, the inhibition [3] was 38.1% and the IC50 [1] was 100 nM.

Work on `CCC(C)c1nc2c(=O)n(Cc3cccc(OP(=O)(O)O)c3)nc(C)c2c2cc(-c3ccccc3)nn12` (centres undefined) yielded an inhibition [3] of 66.9% and an IC50 [1] of 59 nM.

In the case of `Cc1nn(Cc2ccccc2)c(=O)c2nc(C)n3nc(-c4ccc5c(c4)OCO5)cc3c12`, the IC50 (Phosphodiesterase 6) is reported as 78 µM.

Work on `Cc1nn(Cc2ccc([N+](=O)[O-])cc2)c(=O)c2nc(C)n3nc(-c4ccccc4)cc3c12` yielded an inhibition [3] of 10.4% and an inhibition [6] of 65.9%.

Work on `Cc1nn(Cc2ccccc2)c(=O)c2nc(/C=C/C(=O)O)n3nc(-c4ccccc4)cc3c12` yielded an IC50 (Phosphodiesterase 6) of 0.58 µM and an IC50 [1] of 320 nM.

With `Cc1nn(Cc2ccccc2)c(=O)c2nc(CC3CCCCC3)n3nc(-c4ccccc4)cc3c12` the inhibition [3] was 19.2% and the inhibition [5] was 33.6%.

With `CCC(CC)c1nc2c(=O)n(Cc3ccccc3)nc(C)c2c2cc(-c3ccccc3)nn12` the inhibition [3] was 37.4% and the IC50 [1] was 67 nM.

For `CCOCc1nc2c(=O)n(Cc3ccccc3)nc(C)c2c2cc(-c3ccccc3)nn12`, the inhibition [3] was 45% and the IC50 [1] was 350 nM.

Work on `Cc1cccc(-c2nc3c(=O)n(Cc4ccccc4)nc(C)c3c3cc(-c4ccccc4)nn23)c1` yielded an inhibition [3] of 11.5% and an IC50 [1] of 75 nM.

With `COCc1nc2c(=O)n(Cc3ccccc3)nc(C)c2c2cc(-c3ccccc3)nn12` the inhibition [3] was 53.3% and the IC50 [1] was 100 nM.

Work on `Cc1nn(Cc2ccccc2)c(=O)c2nc(C)n3nc(-c4ccc([N+](=O)[O-])cc4)cc3c12` yielded an inhibition [4] of 14.4% and an inhibition [6] of 65.5%.

Work on `Cc1nn(Cc2ccccc2)c(=O)c2nc(-c3cccnc3)n3nc(-c4ccccc4)cc3c12` yielded an inhibition [3] of 17.7% and an IC50 [1] of 180 nM.

`Cc1ccccc1-c1nc2c(=O)n(Cc3ccccc3)nc(C)c2c2cc(-c3ccccc3)nn12` showed an inhibition [5] of 55.1%.

`Cc1nn(Cc2ccccc2)c(=O)c2nc(C)n3nc(-c4ccc(N)cc4)cc3c12` gave an inhibition [3] of 4.5% and an IC50 [1] of 920 nM.

With `Cc1nn(-c2ccccc2)c(=O)c2nc(C)n3nc(-c4ccccc4)cc3c12` the inhibition [7] was 11.9% and the inhibition [4] was 3.7%.

`Cc1nn(Cc2ccc(N)cc2)c(=O)c2nc(C)n3nc(-c4ccccc4)cc3c12` showed an IC50 (Phosphodiesterase 6) of 2 µM and an IC50 [1] of 1100 nM.

For `Cc1nn(Cc2ccccc2)c(=O)c2nc(Cc3ccncc3)n3nc(-c4ccccc4)cc3c12`, the inhibition [3] was 20.4% and the IC50 [1] was 450 nM.

For `CCC(C)c1nc2c(=O)n(Cc3ccccc3)nc(C)c2c2cc(-c3ccccn3)nn12` (centres undefined), the inhibition [3] was 34.6% and the IC50 [1] was 39 nM.

Work on `Cc1nn(Cc2ccccc2)c(=O)c2nc(-c3ccncc3)n3nc(-c4ccccc4)cc3c12` yielded an inhibition [3] of -4.8% and an inhibition [5] of 69%.

`Cc1nn(Cc2ccccc2)c(=O)c2nc(CC3CCCC3)n3nc(-c4ccccc4)cc3c12` gave an inhibition [3] of 4.2% and an inhibition [5] of 18.2%.
